Measurements gathered from unrelated publications.
Protocols differ between the studies behind these lines.
OPRK1: Kappa-type opioid receptor (OPRK1, Cavia porcellus, UniProt P41144)
ADRA1A: Alpha-1A adrenergic receptor (ADRA1A, Homo sapiens, UniProt P35348)

N=C(N)NCCC[C@@H]1NC(=O)[C@H](Cc2ccc(O)cc2)NC(=O)[C@@H](CCCCN)NC(=O)[C@@H](Cc2ccccc2)NC1=O — Ki (OPRK1; ligand displacement; radioligand; cell membranes): 4.85 µM
Cc1nccc2c1[nH]c1ccccc12 — Ki (Amine oxidase [flavin-containing] A (MAOA, Homo sapiens, UniProt P21397); enzyme activity; inhibitor): 0.58 µM
CC[C@H](C)[C@H](NC(=O)[C@H](CC(=O)O)NC(=O)[C@H](CC(N)=O)NC(=O)[C@@H](NC(=O)[C@H](Cc1ccccc1)NC(=O)[C@H](CO)NC(=O)CNC(=O)[C@H](CC(=O)O)NC(=O)[C@H](C)NC(=O)[C@@H](N)Cc1c[nH]cn1)[C@@H](C)O)C(=O)N[C@@H](CC(N)=O)C(=O)N[C@@H](CCCCN)C(=O)N[C@H](C(=O)N[C@@H](CC(C)C)C(=O)N[C@@H](CC(=O)O)C(=O)N[C@H](C(=O)N[C@H](C(=O)N[C@@H](C)C(=O)N[C@@H](C)C(=O)N[C@@H](CCC(N)=O)C(=O)N[C@@H](CCC(=O)O)C(=O)N[C@@H](Cc1ccccc1)C(=O)N[C@@H](CC(C)C)C(=O)N[C@@H](CC(=O)O)C(=O)N[C@@H](Cc1c[nH]c2ccccc12)C(=O)N[C@H](C(=O)N[C@H](C(=O)N[C@@H](CC(N)=O)C(=O)N[C@H](C(=O)N[C@@H](CCC(N)=O)C(=O)N[C@H](C(=O)N[C@H](C(=O)N[C@@H](CCC(=O)O)C(=O)O)[C@@H](C)O)C(C)C)[C@@H](C)O)[C@@H](C)CC)C(C)C)[C@@H](C)CC)[C@@H](C)CC)C(C)C — EC50 (Glucagon-like peptide 2 receptor (GLP2R, Homo sapiens, UniProt O95838); reporter gene; agonist; luciferase): > 1000 nM
Cc1cc(O)cc(C)c1C[C@H](C)C(=O)N[C@@H]1C/C=C\CC[C@@H](C(N)=O)NC(=O)[C@H](Cc2ccccc2)NC(=O)[C@H](Cc2ccccc2)NC1=O — Ki (OPRK1; ligand displacement; radioligand; cell membranes): 0.185 µM
Nc1ncnc2c1ncn2[C@@H]1O[C@H](COP(=O)(O)OP(=O)(O)NP(=O)(O)O)[C@@H](O)[C@H]1O — Ki (lptB (Escherichia coli, UniProt P0A9V1); ATPase activity; inhibitor): 25000 µM
CC(C)C[C@H](NC(=O)[C@H](CCCCN)NC(=O)[C@@H]1CCCN1C(=O)[C@@H](N)CCCNC(=N)N)C(=O)N[C@@H](CCCCN)C(=O)O — Ki (ADRA1A; cell-free assay; radioligand): > 10 µM
Cc1cc(O)cc(C)c1C[C@H](N)C(=O)N[C@H](C)C(=O)NCC(=O)N[C@@H](Cc1ccc(Cl)cc1)C(=O)N(C)CCC[C@@]1(c2ccc(F)cc2)OCc2cc(C#N)ccc21 — Ki (ADRA1A; ligand displacement; radioligand): 4.6 µM
Cc1cc(O)cc(C)c1C[C@H](N)C(=O)N[C@H](CCCNC(=N)N)C(=O)N[C@@H](Cc1c(C)cccc1C(C)C)C(=O)N[C@@H](CCCCN)C(N)=O — Ki (OPRK1; ligand displacement; radioligand; cell membranes): 0.000236 µM
Cc1cc(O)cc(C)c1C[C@H](N)C(=O)N[C@H](C)C(=O)N[C@@H](Cc1ccccc1)C(=O)N[C@@H](CCCN)C(N)=O — Ki (OPRK1; ligand displacement; radioligand; cell membranes): 0.032 µM
Cc1cc(O)cc(C)c1C[C@H](N)C(=O)N[C@H](CCCNC(=N)N)C(=O)N[C@@H](Cc1c[nH]c2ccccc12)C(=O)N[C@@H](CCCCN)C(N)=O — Ki (OPRK1; ligand displacement; radioligand; cell membranes): 0.0165 µM
CSCC[C@H](NC(=O)[C@H](Cc1c[nH]c2ccccc12)NC(=O)[C@@H](N)CO)C(=O)N[C@H](C(=O)N[C@H](C(=O)N1CCC[C@H]1C(=O)N[C@@H](Cc1c[nH]c2ccccc12)C(=O)NCC(=O)N[C@@H](Cc1ccccc1)C(=O)N[C@@H](Cc1c[nH]cn1)C(=O)N[C@@H](CC(C)C)C(=O)N1CCC[C@H]1C(=O)O)[C@@H](C)O)[C@@H](C)O — Kd (Chaperonin GroEL (groEL, Escherichia coli, UniProt P0A6F5); binding; ITC): 1400 nM
CCc1cccc(C)c1C[C@H](NC(=O)[C@@H](CCCNC(=N)N)NC(=O)[C@@H](N)Cc1c(C)cc(O)cc1C)C(=O)N[C@@H](CCCCN)C(N)=O — Ki (OPRK1; ligand displacement; radioligand; cell membranes): 0.000961 µM
CCCC[C@@H](NC(=O)[C@@H](N)Cc1c(C)cc(O)cc1C)C(=O)NCC(=O)N[C@@H](Cc1ccc(F)cc1)C(=O)N(C)CCC[C@@]1(c2ccc(F)cc2)OCc2cc(C#N)ccc21 — Ki (ADRA1A; ligand displacement; radioligand): > 10 µM
